Entries after “also recorded” stand apart in the source; their conditions may differ. Each block holds one molecule with its values, some of them ahead of it.
Experiments:
P2Y1 receptor = details: competitive antagonist of the P2Y1 receptor; cited from earlier work
human platelets = assay: ADP-induced aggregation of human washed platelets; format: cell-based; details: 1 μM, ADP 5 μM
In short: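 Washed human platelets: donor blood spun 175×g, 15 min, 37 °C; platelet-rich plasma spun 1570×g, 15 min; pellet washed twice in Tyrode's (pH 7.3, 0.35% human serum albumin); resuspended 3×10^5/μL with 0.02 U/mL apyrase, kept at 37 °C. Extent measured as maximum curve height above baseline.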

hP2Y1 receptor = hP2Y1 receptor (Homo sapiens, UniProt P47900); assay: [125I]MRS2500 radioligand binding at hP2Y1 receptor in Sf9 insect cell membranes; details: for binding to the P2Y1 receptor (in words): [125I]MRS2500 binding; for fold weaker in binding than shortest homologue 20: comparison of Ki values
Sequence of hP2Y1 receptor (P47900 whole entry): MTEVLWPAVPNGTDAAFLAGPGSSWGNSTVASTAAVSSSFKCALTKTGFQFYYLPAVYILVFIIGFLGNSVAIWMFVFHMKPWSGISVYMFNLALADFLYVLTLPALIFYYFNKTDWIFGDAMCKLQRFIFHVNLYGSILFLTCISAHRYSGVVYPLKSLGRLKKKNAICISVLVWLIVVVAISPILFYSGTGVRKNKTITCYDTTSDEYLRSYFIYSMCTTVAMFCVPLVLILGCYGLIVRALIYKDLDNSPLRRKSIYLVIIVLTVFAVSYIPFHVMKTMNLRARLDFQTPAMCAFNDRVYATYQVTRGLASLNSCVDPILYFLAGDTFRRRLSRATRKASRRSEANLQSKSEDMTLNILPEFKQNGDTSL

Molecule: CNc1ncnc2c1ncn2[C@H]1C[C@H](OP(=O)(O)O)[C@@H](COP(=O)(O)O)O1 [Compound 1, N^6-methyl-2′-deoxyadenosine-3′,5′-bisphosphate]
Kb (P2Y1 receptor): 0.102 µM

Molecule: CNc1nc(I)nc2c1ncn2[C@H]1C[C@H](OP(=O)(O)O)[C@]2(COP(=O)(O)O)C[C@H]12 [Compound 2, (1′R,2′S,4′S,5′S)-4-(2-iodo-6-methylamino-purin-9-yl)-1-[(phosphato)-methyl]-2-(phosphato)-bicyclo[3.1.0]hexane]
inhibition of platelet aggregation (in words) (human platelets): completely inhibited aggregation

Molecule: CNc1nc(C#CCCCC(=O)NCCNC(=O)CCCCCNC(=O)CCCCC2SCC3NC(=O)NC32)nc2c1ncn2[C@H]1C[C@H](OP(=O)(O)O)[C@]2(COP(=O)(O)O)C[C@H]12 (stereo partly drawn) [Compound 18, (1'R,2'S,4'S,5'S)-4-{2-[6-(6-Oxo-6-(2-(6-(5-(2-oxohexahydro-1H-thieno[3,4-d]imidazol-4-yl)pentanamido)hexanamido)ethylamino)hex-1-ynyl)]-6-methylaminopurin-9-yl}-1-[(phosphato)-methyl]-2-(phosphato)-bicyclo[3.1.0]hexane]
binding to the P2Y1 receptor (in words) (hP2Y1 receptor): more potent in binding than the shorter analogue 17

fold weaker in binding than shortest homologue 20 (hP2Y1 receptor): 20 – 30 fold
Molecule: CNc1nc(C#CCCCCc2cn(CCNC(C)=O)nn2)nc2c1ncn2[C@H]1C[C@H](OP(=O)(O)O)[C@]2(COP(=O)(O)O)C[C@H]12 [Compound 22, (1'R,2'S,4'S,5'S)-4-{2-[(6-(2-Acetamidoethyl)-1H-1,2,3-triazol-4-yl)-hex-1-yn-1-yl]-6-methylaminopurin-9-yl}-1-[(phosphato)-methyl]-2-(phosphato)-bicyclo[3.1.0]hexane]

fold weaker in binding than shortest homologue 20 (hP2Y1 receptor): 20 – 30 fold
Molecule: CNc1nc(C#CCCCCCc2cn(CCNC(C)=O)nn2)nc2c1ncn2[C@H]1C[C@H](OP(=O)(O)O)[C@]2(COP(=O)(O)O)C[C@H]12 [Compound 23, (1'R,2'S,4'S,5'S)-4-{2-[(7-(2-Acetamidoethyl)-1H-1,2,3-triazol-4-yl)-hept-1-yn-1-yl]-6-methylaminopurin-9-yl}-1-[(phosphato)-methyl]-2-(phosphato)-bicyclo[3.1.0]hexane]

Molecule: (1'R,2'S,4'S,5'S)-4-{2-[(6-(6-(4-(Fluorosulfonyl)phenethylamino)-6-oxohex-1-ynyl)]-6-methylaminopurin-9-yl}-1-[(phosphato)-methyl]-2-(phosphato)-bicyclo[3.1.0]hexane [Compound 19]
binding to the P2Y1 receptor (in words) (hP2Y1 receptor): not appreciably potent; also recorded: weak in binding

binding to the P2Y1 receptor (in words) (hP2Y1 receptor): weak in binding
Molecule: (1'R,2'S,4'S,5'S)-4-{2-[(6-(6-Oxo-6-(2-(5-(2-oxohexahydro-1H-thieno[3,4-d]imidazol-4-yl)pentanamido)ethylamino)hex-1-ynyl)-1-propynyl]-6-methylaminopurin-9-yl}-1-[(phosphato)-methyl]-2-(phosphato)-bicyclo[3.1.0]hexane [Compound 17]

From paper PMC2912410 (Bioconjugate chemistry, 2010)
